From PubChem
Hits are enriched below; roughly 3.4% of the tested compounds scored in any of these assays.
Mdm2 ligase inh: MDM2-luciferase reporter signal enhancers, primary screen, MDM2 E3 ligase inhibitor project, cell-based, luminescence, 1536-well; actives 0.11% (n = 210,000); E3 ubiquitin-protein ligase Mdm2 (Homo sapiens), Q00987; cell-based MDM2 ubiquitination luciferase reporter, 2 h; 0 = plate control, 100 = twice control, blank-subtracted; AID 1230, 2008; signal enhancement, % at 5 µM;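 active = signal enhancement of 30% or more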;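 note: luminescence tracks abundance of the self-degrading MDM2-luciferase fusion protein; higher signal means inhibition of MDM2 E3 ligase activity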
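Assay system: stable mammalian line carrying autodegrading MDM2–luciferase fusion reporter; amount: 2000 cells seeded into each well; buffer or medium: DMEM; benchmarks: plate control and blank wells; signal: luciferase luminescence; timing: 2 h compound exposure at 37 °C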
ROMK primary: ROMK potassium channel modulators, primary screen, cell-based, thallium flux, MLSMR library. ATP-sensitive inward rectifier potassium channel 1 (Homo sapiens), P48048. Tet-inducible ROMK, thallium flux fluorescence; actives lie on both sides. B-score at 10 µM. actives 2% (n = 130,000);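 active = signal ratio slope over the read window, or its plate-corrected B-score, at least 3 SD from the plate mean, either direction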;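 note: B-score of the F/F0 ratio slope over 7 to 12 s after thallium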
Cl transport mod: KCC2 cotransporter modulators, thallium flux, primary screen, cell-based, HEK293 KCC2, FluoZin-2 fluorescence, MLSMR; KCC2 cells, thallium flux FluoZin-2 fluorescence; actives 2.2% (n = 190,000); Solute carrier family 12 member 5 (Homo sapiens), Q9H2X9; AID 1456, 2008; B-score of Tl+ flux slope (higher = more flux/activation; lower = inhibition) at 10 µM;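 active = thallium flux slope and its plate-corrected score both differing from the plate sample mean at a set confidence after two filtering rounds, in either direction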;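 note: slope of fluorescence scaled to starting intensity during 10 to 20 s after thallium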
Target sequence (Q9H2X9 whole entry, looked up): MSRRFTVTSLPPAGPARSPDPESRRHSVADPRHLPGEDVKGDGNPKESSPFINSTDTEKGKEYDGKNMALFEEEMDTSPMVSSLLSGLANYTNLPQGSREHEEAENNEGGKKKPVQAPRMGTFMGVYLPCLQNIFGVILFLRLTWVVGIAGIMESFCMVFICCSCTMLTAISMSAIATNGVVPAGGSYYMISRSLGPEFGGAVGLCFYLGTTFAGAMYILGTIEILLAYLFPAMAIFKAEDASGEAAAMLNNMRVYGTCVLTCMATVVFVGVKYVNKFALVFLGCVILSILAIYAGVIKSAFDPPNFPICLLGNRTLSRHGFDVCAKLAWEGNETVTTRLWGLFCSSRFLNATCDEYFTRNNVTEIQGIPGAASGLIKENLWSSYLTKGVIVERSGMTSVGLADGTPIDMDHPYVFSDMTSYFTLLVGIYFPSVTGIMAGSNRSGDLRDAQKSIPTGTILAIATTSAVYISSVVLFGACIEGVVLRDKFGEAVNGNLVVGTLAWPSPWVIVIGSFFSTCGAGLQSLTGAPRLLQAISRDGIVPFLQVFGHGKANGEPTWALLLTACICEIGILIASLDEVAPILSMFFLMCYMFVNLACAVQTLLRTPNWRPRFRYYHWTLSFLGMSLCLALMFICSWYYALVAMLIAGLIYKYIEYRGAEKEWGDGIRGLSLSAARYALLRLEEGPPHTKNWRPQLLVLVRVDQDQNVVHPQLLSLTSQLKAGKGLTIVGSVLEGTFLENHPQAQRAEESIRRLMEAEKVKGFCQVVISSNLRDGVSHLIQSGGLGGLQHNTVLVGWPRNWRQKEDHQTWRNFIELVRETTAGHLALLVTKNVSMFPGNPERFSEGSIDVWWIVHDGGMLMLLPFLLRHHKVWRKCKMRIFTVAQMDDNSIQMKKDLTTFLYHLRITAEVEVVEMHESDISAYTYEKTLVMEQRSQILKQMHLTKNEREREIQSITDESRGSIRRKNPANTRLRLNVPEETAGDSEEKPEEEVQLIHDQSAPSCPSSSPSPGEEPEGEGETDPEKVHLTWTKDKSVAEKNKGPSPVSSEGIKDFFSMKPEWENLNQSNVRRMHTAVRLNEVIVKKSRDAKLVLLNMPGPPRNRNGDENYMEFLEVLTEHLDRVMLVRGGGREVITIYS
p97 inhibitor: inhibitors of human p97 ATPase, primary screen, biochemical; Transitional endoplasmic reticulum ATPase (Homo sapiens), P55072; recombinant p97 ATPase, Kinase-Glo ATP luminescence, 3 h; inhibition, % at 8 µM; actives 0.42% (n = 220,000); in the data active = inhibition above about 15%;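 note: 0% = DMSO vehicle and 100% = wells lacking enzyme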
PKD1 kinase inh: inhibitors of human PKD1 kinase, biochemical, fluorescence polarization; PKD1 kinase fluorescence polarization assay; Serine/threonine-protein kinase D1 (Homo sapiens), Q15139; AID 797, 2007; inhibition, % (no concentration beside the values); actives 0.056% (n = 200,000); in the data active = inhibition above about 50%
DTT redox prof: compounds producing H2O2 with reducing agent – biochemical, NIH compound library profiling, artefact control for MLSCN library redox annotation, primary screen. DTT-dependent redox cycling H2O2, phenol red/HRP absorbance; 100% = 100 µM peroxide control, 0% = buffer. activation, % at 10 µM. actives 0.03% (n = 200,000). AID 878, 2007;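 active = activation of at least 50% relative to the plate's high and low controls in the primary single-dose screen; inactive = activation below 50%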;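 note: compound incubated with DTT at 0.8 mM final as the reducing agent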
* marks the source's active call; other numbers are inactive results; . = no result given.

SMILES | Mdm2 ligase inh | ROMK primary | Cl transport mod | p97 inhibitor | PKD1 kinase inh | DTT redox prof
CC1CCN(c2nc(N3CCCCC3)nc(N3CCCCC3)n2)CC1 | 6 | . | . | 3 | 0 | -1
COc1ccc(OC)c2sc(NC(=O)c3ccc(Br)s3)nc12 | -24 | . | 6.1* | 5 | -3 | -1
COC(=O)Cc1ccc(NC(=S)NC(C)(C)C)cc1 | . | 0.73 | 0.91 | 0 | -4 | -1
O=[N+]([O-])c1ccc2nc(SCc3ccccc3Cl)sc2c1 | -3 | . | . | -3 | 1 | -5
OCc1cc(C(O)CNCCCCCCOCCCCc2ccccc2)ccc1O (centres undefined) | . | . | -3* | 10 | . | .
CCn1c(-c2cc(-c3ccc(OC(C)C)cc3)nc3ccccc23)n[nH]c1=S | -7 | 0.75 | 2 | 0 | 4 | -2
COC(=O)[C@@]1(Cc2ccc(F)cc2)[C@H]2c3cc(C(=O)N(C)C)n(C[C@H](O)CO)c3C[C@H]2CN1C(=O)c1ccccc1 | . | 1 | 0.52 | 3 | -2 | 0
Cc1ccccc1C(=O)N/N=C/c1ccc([N+](=O)[O-])s1 | -5 | . | 5.2* | 6 | -10 | 0
COc1cc(C(=O)NCc2cccc3ccccc23)ccc1OCc1ccccc1 | . | . | -0.37 | 2 | -3 | 2
CCn1nc(C(=O)OCC(=O)N2CCc3ccccc32)c2ccccc2c1=O | -7 | . | -3.4* | 4 | -13 | -3
S=c1[nH]nc(-c2cc3c(s2)-c2ccccc2CC3)o1 | -11 | . | 95* | 1 | -9 | 2
CCOc1ccc(-c2onc(C(F)(F)F)c2-c2cscn2)c(O)c1 | . | 0.5 | -2 | 29* | -1 | 1
O=[N+]([O-])c1cccc(/C=C/c2nc(C=Nc3ccccc3)c(O)o2)c1 | -13 | -0.5 | 0.72 | -1 | 0 | 0
Cc1cc(-c2csc3nc[nH]c(=S)c23)cc(C)c1C | -4 | 5.2* | 85* | 1 | -5 | -1
Cc1cccc2cc(C#N)c(N3CCN(C)CC3)nc12 | -9 | -0.44 | . | -2 | -8 | -4
O=C1CCCC(=NCc2ccco2)C1 | -11 | . | . | -1 | -19 | 0
COc1ccc(C(=O)NC(=S)NCCO)cc1Br | 2 | 0.82 | 4.7* | 2 | -1 | -3
c1ccc(OCCSc2nnnn2-c2ccccc2)cc1 | -13 | . | -3.8* | 4 | -1 | -1
Cc1cccc(NC(=O)CCC(=O)Nc2nnc(C(F)(F)F)s2)c1 | 2 | . | -0.041 | -3 | . | .
CCCCn1c(-c2csc3c2CCCC3)n[nH]c1=S | -6 | -0.58 | 3* | -3 | -3 | -1
NC(=O)[C@H](Cc1cc2ccccc2s1)NC(=O)[C@@H]1CC2(CC(c3cccc(NC(=O)[C@@H]4CCC(=O)N4)c3)=NO2)CN1C(=O)/C=C/Sc1ccccc1 (some centres undefined) | . | 1.4 | -2 | 17* | -1 | 1
Cc1nc(-c2cn[nH]c2-c2ccc(O)cc2O)cs1 | -9 | -3.1* | 0.22 | -4 | 4 | -1
Cc1ccc(OCC(O)Cn2c(N)nc3c2c(=O)n(C)c(=O)n3C)cc1 (centres undefined) | 1 | -0.21 | -0.92 | 1 | -3 | -1
COC(=O)CN(c1ccc2c(c1)OCO2)S(C)(=O)=O | -11 | . | 0.48 | 4 | -10 | 0
NC(=O)COC(=O)c1sc2ccccc2c1Cl | -12 | 0.67 | -0.8 | 4 | -2 | -2
SMILES | Mdm2 ligase inh | ROMK primary | Cl transport mod | p97 inhibitor | PKD1 kinase inh | DTT redox prof
O=C(Nc1ccncc1)Nc1ccncc1 | 41* | 0.47 | . | 3 | 4 | -1
COc1ccc(NC(=S)N/N=C/c2cccn2Cc2ccc(F)cc2Cl)cc1 | -10 | 1.3* | 3.8* | 7 | -2 | -2
O=C(NNS(=O)(=O)c1ccc(Cl)cc1)NC1CCCCC1 | -4 | . | . | -2 | 4 | -2
O=C(c1cc(COc2c(F)cccc2F)on1)N1CCC(c2ccccc2Cl)C1 (centres undefined) | -15 | 0.45 | . | -3 | -1 | 1
Cc1ccc(S(=O)(=O)NN/C(=N/S(=O)(=O)c2ccccc2)c2ccccc2)cc1 | -4 | 1 | -0.23 | 2 | -5 | 3
Cc1ccc(NC(=S)NCCCN2CCOCC2)cc1 | -12 | -0.05 | 0.25 | 4 | -10 | 0
CC1CCN(c2ccccc2NC(=S)NC(=O)c2ccco2)CC1 | . | . | 15* | -2 | -11 | 2
CC(C)OP(=O)(OC(C)C)C(Nc1cccc(C(=O)O)c1)c1ccccc1 (centres undefined) | -7 | . | 0.33 | 2 | . | .
Cc1cccc(N2CCN(C(=O)c3ccc4ncsc4c3)CC2)c1C | -15 | 3.3* | 0.48 | -7 | -3 | 0
O=C(NNC(=O)c1cc2cc(Br)ccc2oc1=O)c1ccc(O)cc1 | -17 | 0.73 | 1.3 | 15* | -9 | -1
O=C(Nc1nnc(-c2ccccc2)o1)c1ccc(Cl)cc1 | -2 | 10* | 64* | -3 | -13 | 1
COc1ccccc1C(=O)NCc1ccccc1 | -2 | -0.068 | 1.3 | -1 | -1 | 0
CC(C)CN1C(=O)/C(=C/c2cccs2)NC1=S | . | . | 40* | 0 | -3 | 1
Cc1cccc(/C=C/C(=O)c2cc(Br)ccc(=O)c2O)c1 | 1 | -0.39 | 11* | 5 | 6 | 1
Cc1c(C#N)c(N)nc(Cl)c1C#N | -28 | 0.29 | . | 6 | 115* | -1
Cc1ccc(C)c(NC(=O)c2nnn(Cc3ccccc3C)c2N)c1 | 6 | . | -0.58 | -2 | 17 | 2
Cc1ccc(OCC(=O)NNC(=O)C(=O)NC(C)(C)C)cc1 | -6 | . | 13* | -3 | -3 | 0
CC1CCN(CCCNC(=O)COc2cc(=O)n(C)c3ccccc23)CC1 | 3 | -0.79 | 0.84 | 2 | -7 | 0
CCOc1ccc(C(=O)NCC(=O)OCC(=O)Nc2ccc(C)c(S(=O)(=O)N(C)C)c2)cc1 | 1 | -0.14 | -0.13 | -1 | -3 | -2
COc1ccc(N2CCc3c(C)nc4c(OC)cc(OC)cc4c32)cc1 | -13 | -1.6 | -2 | 1 | 1 | 0
CC(C)CC(=O)Nc1cccc(NC(=O)c2ccccc2Cl)c1 | -4 | 1.2 | -0.22 | 6 | -12 | 0
COC(=O)c1sc(NC(=S)NC(=O)c2cccc(C)c2)nc1C | -8 | 0.44 | 18* | -4 | 3 | 0
CCCCN(C(=O)c1cc(=O)[nH]c2ccccc12)c1c(N)n(CCC)c(=O)[nH]c1=O | 4 | . | 0.27 | 7 | . | .
CCCn1c(SC(C(=O)Nc2cc(C)ccc2OC)c2ccccc2)nc2ccccc2c1=O (centres undefined) | -11 | . | 14* | 0 | -3 | 1
